In data set [1] the target is T1, Human immunodeficiency virus type 1 integrase (Human immunodeficiency virus 1, UniProt Q7ZJM1). In words: Inhibition of recombinant HIV-1 integrase 3'-processing activity expressed in Escherichia coli BL21(DE3) cells using 32P-labeled DNA substrate after 1 hr by densitometric analysis. Summed up: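 Reaction run 1 h at 37 °C, then stopped with an equal volume of formamide loading buffer containing 1% SDS, 0.25% bromophenol blue and xylene cyanol. Products resolved on 16% denaturing polyacrylamide sequencing gels; dried gels imaged. Value reported as the concentration giving 50% inhibition.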
T1 sequence (Q7ZJM1 whole entry): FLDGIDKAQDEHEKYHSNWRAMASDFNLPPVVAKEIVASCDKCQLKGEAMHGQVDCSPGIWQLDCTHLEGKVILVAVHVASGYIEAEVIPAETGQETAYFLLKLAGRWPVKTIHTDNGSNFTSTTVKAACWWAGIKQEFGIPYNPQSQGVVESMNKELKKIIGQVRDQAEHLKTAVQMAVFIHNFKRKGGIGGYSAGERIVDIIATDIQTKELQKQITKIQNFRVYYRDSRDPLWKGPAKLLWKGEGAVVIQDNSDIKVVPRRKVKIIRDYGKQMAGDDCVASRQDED

Data set [2] deals with T1, Human immunodeficiency virus type 1 integrase. Briefly: Inhibition of recombinant HIV-1 integrase stand transfer activity expressed in Escherichia coli BL21(DE3) cells using 32P-labeled DNA substrate after 1 hr by densitometric analysis.
Another data set concerns Vero. Briefly: (§1) Cytotoxicity against African green monkey Vero cells assessed as reduction in cell growth incubated for 5 days by CellTiter 96 AQueous One Solution cell proliferation assay. Type of data set: cell-based. The conditions noted are these: chlorocebus sabaeus, vero, 120 h.
The next data set has as its system CCRF-CEM. In words: (§2) Cytotoxicity against human CEM cells assessed as reduction in cell growth incubated for 5 days by CellTiter 96 AQueous One Solution cell proliferation assay. Type of data set: cell-based. The conditions noted are these: ccrf-cem, 120 h.
A short description of data set [3]: (§3) Cytotoxicity against human PBMC assessed as reduction in cell growth incubated for 5 days by CellTiter 96 AQueous One Solution cell proliferation assay. Type of data set: cell-based. The conditions noted are these: PBMC (peripheral blood mononuclear cells).
A further data set deals with PBMC. The data set is described as §3. The conditions noted are these: pbmc, 120 h. Type of data set: cell-based.
Data set [4] relates to Human immunodeficiency virus 1. Briefly: Antiviral activity against HIV1 infected in human peripheral blood mononuclear cells assessed as inhibition of reverse transcriptase activity incubated for 6 days. The conditions noted are these: Human immunodeficiency virus 1, 144 h. Type of data set: functional, organism-based.
A short description of data set [5]: as §1. Type of data set: cell-based. To be noted: chlorocebus sabaeus, Vero cells.
A short description of data set [6]: as §2. Type of data set: cell-based, CCRF-CEM. To be noted: CEM (CCRF-CEM) cells.

For orientation: IC50 means the midpoint of a concentration-inhibition curve. As to `CCOC(=O)c1c(CC)nc(SCc2ccc(C(=O)/C=C(\O)C(=O)O)cc2)nc1-c1ccc(OC)cc1`, the IC50 in data set [1] came out at 30.7 µM; in [2], 2.27 µM.
Taken in the same sequence, the figures for `CCOC(=O)c1c(-c2ccc(OC)cc2)nc(=O)n(Cc2ccc(C(=O)/C=C(\O)C(=O)O)cc2)c1CC` were 72 µM and 5.6 µM.
Regarding `CCOC(=O)c1c(-c2ccccc2)nc(SCc2ccc(C(=O)/C=C(\O)C(=O)O)cc2)nc1-c1ccccc1`, the IC50 in data set [1] was 30 µM; in data set [2], 6.1 µM.
Consider `CCOC(=O)c1c(-c2ccccc2)nc(SCc2ccc(C(=O)/C=C(\O)C(=O)O)cc2)nc1-c1ccc(OC)cc1`, for which the values for the IC50 in data set [1] and in data set [2] were 23 µM and 1.2 µM, respectively.
In the case of `CCOC(=O)c1c(-c2ccc(F)cc2)nc(=O)n(Cc2ccc(C(=O)/C=C(\O)C(=O)O)cc2)c1C`, the IC50 in data set [1] stood at 17.4 µM; in data set [2], 1.3 µM.
For the compound `CCOC(=O)c1c(Cc2ccccc2)nc(=O)n(Cc2ccc(C(=O)/C=C(\O)C(=O)O)cc2)c1C`, the IC50 in data set [1] turned out to be 16.9 µM; in [2] it was 0.19 µM.
Taken in the same sequence, the figures for `CCOC(=O)c1c(-c2ccc(OC)cc2)nc(=O)n(Cc2ccc(C(=O)/C=C(\O)C(=O)O)cc2)c1-c1ccccc1` were 17.2 µM and 1.9 µM.
As for `CCOC(=O)c1c(-c2ccccc2)nc(=O)n(Cc2ccc(C(=O)/C=C(\O)C(=O)O)cc2)c1-c1ccccc1`, the IC50 in data set [1] turned out to be 18.4 µM; in data set [2] it was 2 µM.
As to `CCOC(=O)c1c(-c2ccc(OC)cc2)nc(=O)n(Cc2ccc(C(=O)/C=C(\O)C(=O)O)cc2)c1C(C)C`, the values for the 50% inhibitory concentration (IC50) in [1] and in data set [2] were 19.2 µM and 3.3 µM, respectively.
What is called CC50 is the concentration at which the toxic effect on the cells reaches its halfway point. On to `Cc1cn([C@H]2C[C@H](N=[N+]=[N-])[C@@H](CO)O2)c(=O)[nH]c1=O` [ZIDOVUDINE], for which the CC50 in the data set on Vero is 39.5 µM; in the data set with CCRF-CEM, 56.1 µM. The CC50 at 120 h in [3] was over 100 µM.
Consider `CCOC(=O)c1c(-c2ccccc2)nc(=O)n(Cc2ccc(C(=O)/C=C(\O)C(=O)O)cc2)c1CC`, for which the IC50 in data set [1] turned out to be 19.1 µM; in data set [2], 0.64 µM.
Taken in the same sequence, the figures for `CCOC(=O)c1c(-c2ccc(F)cc2)nc(=O)n(Cc2ccc(C(=O)/C=C(\O)C(=O)O)cc2)c1C(C)C` were 40 µM and 3.6 µM.
Usually EC50 stands for the midpoint of the concentration-response curve. On to `CCOC(=O)c1c(-c2ccccc2)nc(=O)n(Cc2ccc(C(=O)/C=C(\O)C(=O)OC(C)C)cc2)c1CC`, for which the results for the CC50 in the data set on Vero, in the data set with CCRF-CEM and with PBMC were over 100 µM, 21.4 µM and over 100 µM, respectively. The 50% effective concentration (EC50) in [4] is over 100 µM.
As to `CCOC(=O)c1c(-c2ccccc2)nc(SCc2ccc(C(=O)/C=C(\O)C(=O)O)cc2)nc1-c1ccc(F)cc1`, the figures for the half-maximal inhibitory concentration (IC50) in data set [1] and in data set [2] were 22 µM and 2.8 µM, respectively.
Turning to `CCOC(=O)c1c(-c2ccc(F)cc2)nc(=O)n(Cc2ccc(C(=O)/C=C(\O)C(=O)O)cc2)c1CC`, the IC50 was determined as 35 µM in [1] and 1.1 µM in data set [2].
`CCOC(=O)c1c(CC)nc(SCc2ccc(C(=O)/C=C(\O)C(=O)O)cc2)nc1-c1ccc(F)cc1`: the IC50 worked out at 29.3 µM in data set [1] and 0.92 µM in data set [2].
The corresponding values for `CCOC(=O)c1c(CC)nc(SCc2ccc(C(=O)/C=C(\O)C(=O)O)cc2)nc1-c1ccccc1` are 21.1 µM and 2.23 µM.
For the compound `CCOC(=O)c1c(-c2cc(C)cc(C)c2)nc(=O)n(Cc2ccc(C(=O)/C=C(\O)C(=O)O)cc2)c1-c1ccccc1`, the figures for the concentration for half-maximal inhibition (IC50) in data set [1] and in data set [2] were 16.3 µM and 1.3 µM, respectively.
The corresponding values for `CCOC(=O)c1c(-c2ccccc2)nc(=O)n(Cc2ccc(C(=O)/C=C(\O)C(=O)O)cc2)c1C` are over 111 µM and 2.4 µM.
As to `CCOC(=O)c1c(-c2ccc(OC)cc2)nc(=O)n(Cc2ccc(C(=O)/C=C(\O)C(=O)OC(C)C)cc2)c1-c1ccccc1`, the figures for the half-maximal cytotoxic concentration (CC50) at 120 h in data set [5], in [6] and in [3] were over 100 µM, 25.3 µM and over 100 µM, respectively. Further, the EC50 in data set [4] turned out to be 80.6 µM.
For the compound `CCOC(=O)c1c(-c2ccccc2)nc(=O)n(Cc2ccc(Cc3cccc(C(=O)/C=C(\O)C(=O)OC(C)C)c3)cc2)c1CC`, the results for the CC50 at 120 h in [5], in [6] and in data set [3] were over 100 µM, 8.9 µM and 47.6 µM, respectively. The concentration for a half-maximal effect (EC50) in data set [4] worked out at 36.8 µM.
On to `CCOC(=O)c1c(-c2ccc(F)cc2)nc(=O)n(Cc2ccc(C(=O)/C=C(\O)C(=O)O)cc2)c1-c1ccccc1`, for which the values for the IC50 in data set [1] and in data set [2] were 16.6 µM and 2.4 µM, respectively.
For `CCOC(=O)c1c(Cc2ccccc2)nc(=O)n(Cc2ccc(C(=O)/C=C(\O)C(=O)OC(C)C)cc2)c1C`, the CC50 in the data set on Vero is 32.9 µM; in the data set with CCRF-CEM, 7.3 µM; with PBMC it was 77 µM. For the same compound, in [4], the EC50 was determined as 17.2 µM.
As to `CCOC(=O)c1c(-c2ccccc2)nc(=O)n(Cc2ccc(C(=O)/C=C(\O)C(=O)O)cc2)c1C(C)C`, the IC50 in data set [1] came to 37.5 µM; in [2], 2.3 µM.
Take `CCOC(=O)c1c(CC)nc(SCc2ccc(C(=O)/C=C(\O)C(=O)OC(C)C)cc2)nc1-c1ccc(F)cc1`: the CC50 in the data set with Vero stood at 39.5 µM; in the data set on CCRF-CEM, 5.2 µM; in the data set with PBMC, 43.2 µM. For the same compound, in data set [4], the EC50 came out at 25.6 µM.

(Values after ChEMBL document CHEMBL3734651, “Synthesis of dihydropyrimidine α,γ-diketobutanoic acid derivatives targeting HIV integrase” (Eur J Med Chem, 2015).)
